Screening results from PubChem BioAssay.
This is a sample that favours compounds with a hit; in the whole collection about 2.9% have one here.
S100A4 MyoIIA – blocks human S100A4 binding to myosin IIA peptide. S100A4/TAMRA-MyoIIA peptide fluorescence polarization. inhibition, % at 10.7 µM. 360,000 tested, 0.14% active;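 active = mean inhibition of at least 70% across replicates, with every replicate also reaching that level; inconclusive = mean inhibition reaches 70% but some replicates fall short; inactive = mean inhibition below 70%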
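Material: S100A4 monomer protein | Medium: HEPES pH 7.2 with CaCl2, KCl, NaCl, DTT, Triton | Reagent: Labelled myosin peptide probe, 5 nM | Doses: One dose per compound | Times: 5 min incubation before reading | Benchmarks: Neutral control DMSO, positive control TFP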
CAL PDZ FP-1 – inhibitors of human CAL PDZ peptide binding. 330,000 tested, 0.02% active. Q9HD26. inhibition, % at 20 µM. purified CAL PDZ, TMR-peptide fluorescence polarization, 1 h;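 active = highest replicate inhibition of at least 40%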;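 also: plate controls were DMSO neutral control wells for no effect and unlabeled competitor peptide control wells for full effect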
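Material: tagged CAL PDZ domain; buffer or medium: 25 mM sodium phosphate pH 7.4, 150 mM NaCl, TCEP, IgG, Thesit; compound dosing: single point, 20 µM; schedule: 1 h incubation at room temperature before polarization reading; measured by: FP readout, S and P plane fluorescence; read-out basis: percent inhibition from loss of millipolarization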
SIRT5 inh – blocks human SIRT5 desuccinylation of peptide | Q9NXA8 | Purified SirT5, succinyl-peptide AMC, trypsin-coupled fluorescence | inhibition, % at 15 µM | 330,000 tested, 1.1% active; in the data active = inhibition above about 15%; inconclusive = no clear call, values can overlap the other calls
CAL PDZ FP-2 – CAL PDZ (human) peptide binding inhibition | 300,000 tested, 0.92% active | purified CAL PDZ, TMR-peptide fluorescence polarization, 1 h | AID 602252 | inhibition, % at 24.9 µM;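 active = mean inhibition of at least 30% with at least half of replicates also reaching 30%; inconclusive = no clear call, values can overlap the other calls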;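 also: 0% = DMSO neutral control and 100% = excess unlabeled competitor peptide PRC23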
ERAP1 inh – blocks human ERAP1 aminopeptidase activity; recombinant ERAP1, Leu-AMC fluorescence, 60 min; 340,000 tested, 0.15% active; inhibition, % at 10.7 µM; AID 652197;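 active = mean replicate inhibition of at least 30%, or all replicates individually reaching that 30% level; inactive = mean below 30% and not every replicate reaching it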;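 also: 0% = neutral control wells and 100% = L-leucinethiol positive control wells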
Target sequence (Q9NZ08 whole entry, looked up): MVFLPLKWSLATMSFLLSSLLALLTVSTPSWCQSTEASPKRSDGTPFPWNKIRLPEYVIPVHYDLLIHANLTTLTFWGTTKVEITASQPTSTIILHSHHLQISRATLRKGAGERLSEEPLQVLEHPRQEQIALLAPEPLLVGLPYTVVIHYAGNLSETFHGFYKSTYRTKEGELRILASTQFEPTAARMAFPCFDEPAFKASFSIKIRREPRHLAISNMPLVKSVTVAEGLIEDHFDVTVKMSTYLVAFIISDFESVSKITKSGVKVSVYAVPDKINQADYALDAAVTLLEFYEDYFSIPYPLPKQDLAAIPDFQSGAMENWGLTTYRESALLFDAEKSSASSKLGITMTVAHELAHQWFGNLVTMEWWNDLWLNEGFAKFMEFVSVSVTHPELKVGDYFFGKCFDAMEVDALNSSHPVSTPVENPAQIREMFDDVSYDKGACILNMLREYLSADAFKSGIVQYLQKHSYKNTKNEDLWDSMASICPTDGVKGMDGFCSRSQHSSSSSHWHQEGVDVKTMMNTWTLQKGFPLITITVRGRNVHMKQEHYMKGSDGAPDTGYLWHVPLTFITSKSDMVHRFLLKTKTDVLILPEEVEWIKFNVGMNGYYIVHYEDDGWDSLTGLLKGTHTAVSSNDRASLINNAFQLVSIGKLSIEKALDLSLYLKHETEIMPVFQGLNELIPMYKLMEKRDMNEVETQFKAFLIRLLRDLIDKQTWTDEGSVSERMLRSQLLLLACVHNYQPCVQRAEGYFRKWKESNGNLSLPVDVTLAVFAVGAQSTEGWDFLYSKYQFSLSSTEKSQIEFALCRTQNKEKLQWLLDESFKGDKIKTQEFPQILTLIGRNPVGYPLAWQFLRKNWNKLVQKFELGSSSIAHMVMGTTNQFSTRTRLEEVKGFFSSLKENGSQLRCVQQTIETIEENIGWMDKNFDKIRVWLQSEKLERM
DENV2 CPE rescue – DENV2-induced cell death inhibition | DENV2-infected cells, cytopathic effect rescue, plate reader | CPE inhibition, % at 9.99 µM | 350,000 tested, 1.7% active | AID 651640; in the data active = CPE inhibition above about 20%, passing the limit was not always enough; inconclusive = no clear call, values can overlap the other calls; tested in BHK-21 cells;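 also: 0% = median of neutral control wells and 100% = median of positive control wells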
* hit, by the source's call; u = inconclusive; x = not tested or not shown.

SMILES | S100A4 MyoIIA | CAL PDZ FP-1 | SIRT5 inh | CAL PDZ FP-2 | ERAP1 inh | DENV2 CPE rescue
COc1ccc(NC(=O)N(C)C[C@@H]2OCCCC[C@@H](C)Oc3ccc(NS(=O)(=O)c4ccc(Cl)cc4)cc3C(=O)N([C@H](C)CO)C[C@@H]2C)cc1 | 139* | x | 5 | x | -5 | -1
CCC(=O)N(CC)C[C@H]1[C@H](c2ccccc2)[C@@H](CO)N1C(C)=O | -9 | x | 3 | x | -1 | -8
C[C@@H]1CN([C@@H](C)CO)C(=O)c2cccc(NS(=O)(=O)c3ccc(F)cc3)c2O[C@H]1CN(C)C(=O)Nc1ccccc1 | -8 | x | 22* | x | -1 | -2
Cc1ccnc(NC(=O)c2ccc(Cl)c(S(=O)(=O)N3CCCC3)c2)c1 | 57 | -3 | -7 | -2 | 0 | 61*
Cc1ccc(CN2C(=O)c3ccccc3NC2c2ccccn2)cc1 (centres undefined) | -21 | 0 | -5 | 58* | 0 | 0
COc1ccc(C(=O)NNC(=O)CSc2nnc(-c3cccnc3)n2C)cc1 | 1 | -1 | 0 | x | 1 | 11
O=C(Nc1cccc(Cl)c1)N1CCN(C/C=C/c2ccccc2)CC1 | x | -2 | x | 48* | x | x
COc1cccc(C#Cc2ccc([C@@H]3[C@H](CO)N4C(=O)CN(C(=O)C5CC5)C[C@@H]34)cc2)c1 | 0 | x | 0 | x | 0 | 3
COCC(=O)Nc1ccc2c(c1)C(=O)N(C)C[C@@H](OC)[C@H](C)CN(Cc1cncnc1)[C@H](C)CO2 | -5 | x | 0 | x | 1 | -7
CCCN1CCN(CCCNC(=O)C(CC)n2nc(C)c3sc4ccccc4c3c2=O)CC1 (centres undefined) | 113* | -2 | 1 | 2 | -7 | -1
O=c1[nH]c(=S)[nH]c2c1C(c1ccc(Cl)cc1)OC(CCc1ccccc1)C2 (centres undefined) | -6 | x | -1 | x | 1 | 101*
COCCn1c(SCC(=O)N2CCC(C)CC2)nc2c(c1=O)SCC2 | 10 | -2 | 25* | 0 | -5 | 2
C[C@@H]1CCCCO[C@H](CN(C)S(=O)(=O)c2cn(C)cn2)[C@H](C)CN([C@@H](C)CO)C(=O)c2cc(NC(=O)Nc3ccc(F)cc3)ccc2O1 | 12 | x | 1 | x | 1 | -6
C[C@@H]1CCCCO[C@H](CN(C)S(C)(=O)=O)[C@H](C)CN([C@@H](C)CO)C(=O)c2cc(NS(=O)(=O)c3ccc(Cl)cc3)ccc2O1 | -11 | x | -4 | x | -1 | -3
CCc1cc(=O)oc2c(CNCc3ccc(OC)cc3OC)c(O)c(Cl)cc12 | -13 | -1 | -18 | -5 | -55 | -3
CCC(=O)N1C[C@H](O)COC[C@H]2O[C@H](CC(=O)NCc3cc(F)cc(F)c3)CC[C@@H]21 | 88* | x | 7 | x | 0 | 5
Cc1ccc(S(=O)(=O)N(C)C[C@H]2Oc3ccc(NC(=O)Nc4ccccc4)cc3C(=O)N([C@@H](C)CO)C[C@H]2C)cc1 | 102* | x | 4 | x | 1 | -3
COc1ccccc1NC(=O)CCCCC(=O)Nc1ccccc1OC | -1 | -1 | 16* | -5 | -3 | 6
COc1ccc(CCNC(=O)Cn2c(=O)n(-c3ccc(F)cc3F)c(=O)c3sccc32)cc1OC | 3 | x | 4 | 32* | x | -1
CC(C)C(=O)NNC(=O)C1CC1(c1ccccc1)c1ccccc1 (centres undefined) | 6 | 0 | -2 | -3 | -1 | 2
CC(C)NC(=O)Nc1ccc2c(c1)C(=O)N([C@H](C)CO)C[C@@H](C)[C@H](CN(C)Cc1ccc(C(=O)O)cc1)OCCCC[C@H](C)O2 | 5 | x | 0 | x | -1 | 2
CCCCCCN1C[C@H](O)[C@@H](n2cc(-c3ccc(F)cc3)nn2)C[C@@H]1c1ccccc1 | -1 | x | 1 | x | 12 | u
C#CCN(C(=O)c1ccc(OC2CCN(Cc3ccccn3)CC2)cc1)C1CCCCC1 | -4 | 1 | -1 | 55* | 3 | 0
C[C@@H]1CN([C@H](C)CO)C(=O)c2cc(NC(=O)Nc3ccc(C(F)(F)F)cc3)ccc2O[C@@H]1CN(C)S(=O)(=O)c1ccc(F)cc1 | -2 | x | 7 | x | -3 | -3
C#CCOCCOCCOCCNc1nc(N2CCN(C(=O)[C@H](CCCN=C(N)N)n3cc(C(N)[C@@H](C)CC)nn3)CC2)nc(N2CCN(C(=O)[C@H](CC(N)=O)n3cc([C@@H](N)CC(N)=O)nn3)CC2)n1 (some centres undefined) | 17 | 0 | -7 | -1 | -2 | -5
SMILES | S100A4 MyoIIA | CAL PDZ FP-1 | SIRT5 inh | CAL PDZ FP-2 | ERAP1 inh | DENV2 CPE rescue
CCCNC(=O)Nc1ccc2c(c1)OC[C@@H](C)N(Cc1ccncc1)C[C@H](C)[C@H](OC)CN(C)C2=O | -3 | x | 2 | x | -3 | -4
C[C@H](CO)N1C[C@H](C)[C@H](CN(C)S(=O)(=O)c2cccs2)Oc2c(NC(=O)C3CCCCC3)cccc2C1=O | u | x | 17* | x | 2 | -1
COc1ccc(/C=C(\C#N)C(=O)NCc2cccnc2)cc1OC | -2 | 1 | 1 | x | 63* | 5
COc1cc(NC(=O)Nc2nc(C(N)CCc3ccccc3)cs2)cc(OC)c1OC (centres undefined) | -5 | x | 3 | x | -2 | 0
C[C@@H]1CN([C@H](C)CO)C(=O)Cc2cc(NC(=O)CCN3CCOCC3)ccc2O[C@H]1CN(C)S(=O)(=O)c1cn(C)cn1 | 0 | x | 1 | x | 0 | 5
C[C@H]1CN([C@@H](C)CO)C(=O)c2ccccc2-c2ccccc2CO[C@H]1CN(C)C(=O)Cc1ccccc1 | -4 | x | 3 | x | 0 | -4
C[C@@H]1CN([C@H](C)CO)C(=O)c2cc(NC(=O)C3CC3)ccc2O[C@@H]1CN(C)Cc1ccc(Oc2ccccc2)cc1 | -14 | x | 11 | x | -4 | -6
CCCC#Cc1ccc2c(c1)O[C@@H](CN(C)C(=O)c1ccncc1)[C@@H](C)CN([C@@H](C)CO)S2(=O)=O | -6 | x | -1 | x | -1 | -6
CO[C@@H]1CN(C)C(=O)c2cc(NC(=O)c3cc(C)on3)ccc2OC[C@H](C)N(C(=O)C2CC2)C[C@H]1C | 0 | x | -2 | x | -1 | 21*
CCCCNC(=O)C1C(c2ccc(C(F)(F)F)cc2)=Nc2ccccc2N1C(=O)c1cccc2ccccc12 (centres undefined) | -1 | x | x | x | 14 | 28*
COc1cc(C(=O)NCC(=O)OCC(=O)c2ccc[nH]2)cc(OC)c1OC | x | 0 | x | 61* | x | x
CC(=O)OC1CCC2C3CCC4=CC(=O)CCC4(C)C3CCC2(C)[C@]1(C)O (some centres undefined) | 1 | -1 | -3 | -18 | -2 | 106*
Cc1noc(C)c1S(=O)(=O)N(C)C[C@H]1OCCCC[C@@H](C)Oc2ccc(NC(=O)Nc3ccc4c(c3)OCO4)cc2C(=O)N([C@@H](C)CO)C[C@H]1C | x | x | x | x | x | 86*
C[C@@H]1CN([C@@H](C)CO)C(=O)Cc2cc(NC(=O)C3CCCCC3)ccc2O[C@H]1CN(C)C(=O)Nc1cccc2ccccc12 | -4 | x | -2 | x | 7 | -6
CO[C@@H]1CN(C)C(=O)c2cc(NC(=O)c3ccccc3F)ccc2OC[C@@H](C)N(CC2CCOCC2)C[C@H]1C | 14 | x | -9 | x | 0 | -2
Cc1cccc(S(=O)(=O)N2CCCCN3[C@H](CO)[C@H](c4ccc(-c5ccccc5)cc4)[C@@H]3C2)c1 | 7 | x | -1 | x | 0 | -4
C[C@H](CO)N1C[C@H](C)[C@@H](CN(C)C(=O)Nc2cccc3ccccc23)OCCCC[C@H](C)Oc2ccc(NC(=O)NC3CCCCC3)cc2C1=O | 3 | x | 6 | x | -2 | 113*
COCC#Cc1cnc2c(c1)C(=O)N([C@@H](C)CO)C[C@@H](C)[C@H](CN(C)C(=O)c1cccnc1)O2 | -6 | x | 16* | x | 1 | -8
COc1cc(/C=C2\SC(=S)N(CC(=O)O)C2=O)ccc1OC(=O)c1ccco1 | 0 | -1 | x | -4 | 1 | 4
